A selection: hits, their analogues and other compounds. The true share with any hit is near 1.5%.
HNF4A DNA FP – change in binding of human HNF4 alpha to DNA; HNF4a-FITC DNA binding, fluorescence polarization, 1 h; P41235; 360,000 tested, 0.3% active; activity change, % at 10 µM; in the data active = activity change above about 30%, passing the limit was not always enough
TPT1 inh – inhibitors of Candida albicans tRNA 2'-phosphotransferase TPT1; recombinant caTPT1, FP RNA substrate dephosphorylation; inhibition, % at 5 µM; 300,000 tested, 0.81% active;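 active = inhibition above the mean of all tested compounds plus 3 SD, set per screening campaign, cut at about 24% in these data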
Rpn11 block – inhibitors of human proteasome Rpn11. O00487. human 26S proteasome, Ub4-pepOG fluorescence polarization; 20S core pre-blocked with epoxomicin. calls only at 20 µM. 360,000 tested, 0.59% active;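 active = inhibition at 20 µM, scaled to each plate's controls, above about 33%, limit read from the data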
Target sequence (O00487 whole entry, looked up): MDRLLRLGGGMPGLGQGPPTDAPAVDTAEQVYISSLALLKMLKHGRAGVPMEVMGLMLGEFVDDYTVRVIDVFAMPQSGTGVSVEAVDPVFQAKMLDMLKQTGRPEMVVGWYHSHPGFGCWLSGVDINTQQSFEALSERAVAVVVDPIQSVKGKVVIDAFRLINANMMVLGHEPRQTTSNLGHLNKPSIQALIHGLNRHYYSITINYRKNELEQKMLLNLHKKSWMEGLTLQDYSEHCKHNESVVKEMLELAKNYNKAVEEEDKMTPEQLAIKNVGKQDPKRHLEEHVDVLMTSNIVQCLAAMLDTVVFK
CSN deneddyl inh – blocks human CSN-mediated cullin deneddylation; Purified CSN, SCF-Nedd8-OG deneddylation, fluorescence polarization; inhibition, % at 12.5 µM; 360,000 tested, 0.38% active; AID 651999;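 active = pattern-corrected inhibition above about 35%, with an unprinted fluorescence ratio check between 0.5 and 1.5, limit read from the data, passing the limit was not always enough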
Target sequence (Q92905 whole entry, looked up, one chain of several): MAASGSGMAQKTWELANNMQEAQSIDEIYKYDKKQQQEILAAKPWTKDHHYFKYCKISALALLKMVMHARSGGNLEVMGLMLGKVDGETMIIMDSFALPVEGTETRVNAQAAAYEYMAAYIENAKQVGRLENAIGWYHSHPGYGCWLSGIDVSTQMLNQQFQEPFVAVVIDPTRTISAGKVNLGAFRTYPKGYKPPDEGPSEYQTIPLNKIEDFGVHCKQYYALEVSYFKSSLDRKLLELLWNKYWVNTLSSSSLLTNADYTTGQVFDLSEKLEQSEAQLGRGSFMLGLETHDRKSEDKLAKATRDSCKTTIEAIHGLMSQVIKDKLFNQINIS
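Detection – fluorescence polarization · System – HEK293T-derived human Csn5 enzyme · Controls – substrate-only high control, full reaction low control · Timing – 90 min, room temperature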
CSN deneddyl val – Csn5 (human) deneddylation inhibition, single-concentration validation; shares compounds with CSN deneddyl inh; Csn5 deneddylation of SCF-Nedd8OG, fluorescence polarization, 90 min; 540 tested, 62% active; AID 720654; inhibition, % at 16.6 µM; in the data active = inhibition above about 50%
MMP-2 counter – MMP-2 (human) inhibition, counter-screen for CSN hits | shares compounds with CSN deneddyl inh | recombinant MMP-2, FRET substrate fluorescence, 60 min | inhibition, % at 16.6 µM | 540 tested, 33% active | AID 720655;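 active = corrected plate-normalized z-score of 5 or more, or -5 or less, or inhibition of 15% or more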
Thrombin cntr – counter-screen for CSN deneddylation inhibitors: bovine thrombin inhibition | 540 tested, 49% active | bovine thrombin cleavage of Ub4-pepOG, fluorescence polarization | inhibition, % at 16.6 µM | shares compounds with CSN deneddyl inh;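 active = inhibition at or above a set limit, with a fluorescence interference ratio between 0.5 and a set maximum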
Numbers stand for hits; – = inactive; · = no result shown; + = active, no number.

SMILES	HNF4A DNA FP	TPT1 inh	Rpn11 block	CSN deneddyl inh	CSN deneddyl val	MMP-2 counter	Thrombin cntr
O=C1/C(=C/c2ccco2)Oc2c1ccc(O)c2CN1CCCCC1	–	–	–	42	·	–	–
COc1ccc(OCc2cc(C(=O)N(C)Cc3cc(C4CC4)n[nH]3)no2)c(Cl)c1	–	–	–	–	·	·	·
CC(=O)N1CCC(C(=O)N2c3ccccc3N=C(c3ccc4c(c3)OCO4)C2C(=O)NCc2ccccc2)CC1 (centres undefined)	–	·	·	–	·	·	·
COc1ccc(C(=O)N2CCCCC2c2cc(C(=O)Nc3cccc(C#N)c3)no2)cc1 (centres undefined)	–	·	–	–	·	·	·
CCCCN1/C(=C/c2ccc3ccccc3[n+]2CC)Sc2ccccc21	–	·	–	–	·	·	·
CC(O)CN(CC(C)O)c1ccc2c(c1)Cc1cc([N+](=O)[O-])ccc1-2 (centres undefined)	–	·	·	58	–	–	82
C#CCOCCOCCOCCNc1nc(N2CCOCC2)nc(N2CCN(C(=O)[C@H](Cc3cc4ccccc4[nH]3)n3cc([C@@H](N)C(C)CC)nn3)CC2)n1 (some centres undefined)	–	–	–	–	·	·	·
O=C(O)CN1C(=O)/C(=C\c2cc(Br)ccc2OCc2ccccc2F)SC1=S	–	–	–	–	·	·	·
O=c1[nH]c(Nc2ccccc2)cc2cc(Br)ccc12	–	–	–	49	61	–	–
Cc1cc(/C=C2\SC(=S)N(Cc3ccco3)C2=O)c(C)n1-c1cccnc1	–	·	·	79	·	–	–
O=C1/C(=C\c2cc(Br)cc(Br)c2O)SC(=S)N1Cc1ccccc1	–	–	–	46	97	–	–
Cc1noc(C)c1-c1ccc(C(=O)NC2CCCCC2)c2occc12	–	·	–	–	·	·	·
CC[C@]12c3[nH]c4cc(-c5ccco5)ccc4c3CCN1C(=O)[C@@H](CC(=O)NCCC1=CCCCC1)C[C@@H]2C(=O)N1CCN(C(=O)c2ccco2)CC1	–	·	–	–	·	·	·
O=c1[nH]c2ccccc2nc1/C=C/c1ccccc1	–	–	–	–	·	·	·
O=C(O)c1coc2ccccc12	·	–	·	·	·	·	·
CCN1/C(=C/c2ccc3cc(C)ccc3[n+]2C)Sc2ccc3sccc3c21	–	·	+	137	–	–	67
N#Cc1c(SCC(=O)Nc2nc3ccccc3s2)sc2c(O)cc(=O)[nH]c12	–	·	–	40	77	–	–
CCN1/C(=C/c2ccc3cc(C)ccc3[n+]2CC)Sc2cc(C)ccc21	109	·	·	56	60	–	–
Cc1ccc(NC(=O)CN(CCc2ccccc2)S(C)(=O)=O)cc1	–	·	–	–	·	·	·
CCN(CC)S(=O)(=O)c1cc(NC(=O)COC(=O)CCc2nc3ccccc3s2)ccc1C	–	–	–	–	·	·	·
CC(=O)Oc1ccccc1/C=C/c1nc2ccccc2c(=O)o1	–	–	–	–	·	·	·
C[C@@H]1CN([C@@H](C)CO)C(=O)c2cc(NC(=O)C3CCCCC3)ccc2O[C@@H](C)CCCCO[C@@H]1CN(C)Cc1ccncc1	–	·	–	–	·	·	·
Cc1cc(-c2nc3c4c5c(sc4[nH]c(=O)n3n2)CCC5)c(C)o1	–	–	–	36	92	–	–
COc1cccc(/C=N/Nc2nnc(C)n2N)c1O	–	–	–	54	107	–	–
Nc1ccc2c(O)cc(S(=O)(=O)O)cc2c1	–	·	–	36	94	16	–
SMILES	HNF4A DNA FP	TPT1 inh	Rpn11 block	CSN deneddyl inh	CSN deneddyl val	MMP-2 counter	Thrombin cntr
CC(=O)c1ccc(N2CCN(C3CCC(C(C)(C)C)CC3)CC2)cc1 (centres undefined)	–	–	–	–	·	·	·
CSc1nc(N(C)CCO)c2sc3nc(-c4ccco4)c4c(c3c2n1)CCC4	–	–	–	–	·	·	·
CCCCn1c(NC(=O)c2ccc(Br)o2)c(S(=O)(=O)c2ccccc2)c2nc3ccccc3nc21	–	–	–	48	101	–	–
O=C(O)CC1(C(=O)O)CC2C=CC1C2 (centres undefined)	–	·	–	–	·	·	·
Cc1nc(N)ncc1CCC1OCCO1	–	·	–	–	·	·	·
Cc1cccc(N=C2NC(=O)/C(=C/C=C/c3ccco3)S2)c1	–	–	–	53	88	–	–
O=C(Nc1cccc(-c2nc3ccccc3[nH]2)c1)c1cccc(NC(=O)c2ccco2)c1	–	–	–	57	–	–	–
Cc1c(N2C(=O)/C(=C/c3ccc(N(C)C)cc3)N(C)C2=S)c(=O)n(-c2ccccc2)n1C	55	·	·	61	–	–	74
O=C(CSc1nnc(-c2ccncc2)n1-c1ccccc1)NCC1CCCO1 (centres undefined)	–	·	–	–	·	·	·
Cn1nc(C(F)(F)F)c(-c2ccc(Br)cc2)c1NC(=O)CSCC(=O)O	–	–	–	–	·	·	·
COc1ccc(N=C2NC(=O)/C(=C\C=C\c3ccco3)S2)cc1	–	·	–	46	84	–	–
COc1cc(/C=C2\S/C(=N/S(=O)(=O)Cc3ccccc3)NC2=O)c([N+](=O)[O-])cc1OC	–	–	–	–	·	·	·
CCN(CC)c1ccc(/C=C2\SC(N)=NC2=O)cc1	–	·	·	68	131	-33	78
Cc1cc2c(cc(C(=O)OCC(=O)NC3CCCCC3)n2C)o1	–	·	–	–	·	·	·
NS(=O)(=O)c1ccc(CCNC(=O)c2ccc(Cl)c(S(=O)(=O)NCc3ccco3)c2)cc1	–	·	–	–	·	·	·
COc1cc(/C=C2/CCCC(C(=O)C(F)(F)F)=C2O)ccc1O	–	–	–	–	·	·	·
COc1ccccc1/C=c1\sc2nc(-c3ccco3)nn2c1=O	–	–	–	38	86	–	–
Cc1ccc(S(=O)(=O)/N=C2/NC(=O)/C(=C\c3cc(Br)cc(Br)c3O)S2)cc1	80	·	·	147	–	-80	–
CC(C)CC(=O)c1c(O)c(C=O)c(O)c2c1O[C@@]1(C)[C@@H](C2)C[C@H]2C[C@@H]1C2(C)C	–	·	–	–	·	·	·
N=C1S/C(=C\c2ccc(-c3ccccc3C(=O)O)o2)C(=O)N1c1ccc2c(c1)OCO2	–	·	–	–	·	·	·
O=C1CCCC2=C1C(c1ccc(O)c(O)c1)Nc1ccc3ccccc3c12 (centres undefined)	–	–	–	–	·	·	·
COC(=O)CSc1nc(C)cc(C(F)(F)F)c1C#N	–	–	–	–	·	·	·
CC(C)CC(=NNC(=O)c1ccncc1)c1cc(Cl)ccc1O	–	·	·	63	71	-51	46
O=C(c1cccs1)N1CCC(Cc2ccccc2)CC1	–	–	–	–	·	·	·
CCOC(=O)/C(=C/c1ccc(N2CCC(c3ccccc3)=N2)cc1)C(C)=O	–	·	·	40	189	-71	–
CCOC(=O)c1sc2nc3c(SCC(=O)O)cc(C(=O)c4cc(F)ccc4O)cn3c(=O)c2c1C	–	–	+	76	–	34	–
O=[N+]([O-])c1ccc(N2N=C(c3ccccc3)CC2c2ccccc2O)cc1 (centres undefined)	86	·	·	56	51	–	59
Clc1ccc(-c2nc3c4ccccc4ccn3c2Cc2ccsc2)cc1	–	·	·	–	·	·	·
COc1ccccc1C1NC=C([N+](=O)[O-])C=C1[N+](=O)[O-] (centres undefined)	–	–	–	–	·	·	·
O=C(CSc1nc(-c2ccccc2)nc2c1Cc1ccccc1O2)Nc1ccc(C(=O)O)cc1	–	·	+	48	60	20	–

Compound activity: PubChem BioAssay, several laboratories
